Tests used:
[1] = system: HCT-116; assay: Antiproliferative activity against human HCT116 cells after 72 hrs; assay type: functional; details: HCT-116, 72 h
Outline: (§1)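 HCT-116 cells were kept in McCoy's 5a with 1.5 mM L-glutamine and 5% FBS, and MDA-MB-435 cells in D-MEM with 1.5 mM L-glutamine and 5% FBS, both at 37 °C in humidified 5% CO2. Cells were seeded at 3200 per well, allowed to attach, and given vehicle or drug at 10 nM–3 µM (n = 8) for 72 h. Live cells were read by CellTiter 96 AQueous at 490 nm, and the 50% inhibitory value was taken from the dose–response curve.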

[2] = Inhibition of tubulin polymerization
[3] = system: MDA-MB-435; assay: Antiproliferative activity against human MDA-MB-435 cells after 72 hrs; assay type: functional; details: MDA-MB-435, 72 h; outline: as §1
[4] = Displacement of [3H]colchicine from tubulin at 50 uM
[5] = Displacement of [3H]colchicine from tubulin at 5 uM

| Structure (SMILES) | GI50 [1] [nM] | IC50 [2] [nM] | GI50 [3] [nM] | inhibition [4] [%] | inhibition [5] [%] |
| --- | --- | --- | --- | --- | --- |
| Cc1ccccc1-c1ccc(C2NC(=O)c3cc([N+](=O)[O-])ccc3N2)cc1 (racemic) | 300 | 1700 | 100 | 51 | 17 |
| COc1ccc(/C=C\c2cc(OC)c(OC)c(OC)c2)cc1O | – | – | – | – | 99 |
| Cc1ccccc1-c1ccc([C@H]2NC(=O)c3cc([N+](=O)[O-])ccc3N2)cc1 | 930 | 16000 | 1100 | 5.5 | 2.1 |

The remaining compounds from weak to strong by GI50 [3], led by results:

| GI50 [1] [nM] | IC50 [2] [nM] | GI50 [3] [nM] | inhibition [4] [%] | inhibition [5] [%] | Structure (SMILES) |
| --- | --- | --- | --- | --- | --- |
| – | – | 4 | – | – | CC(=O)O[C@H]1C(=O)[C@@]2(C)[C@H]([C@H](OC(=O)c3ccccc3)[C@]3(O)C[C@H](OC(=O)[C@H](O)[C@@H](NC(=O)c4ccccc4)c4ccccc4)C(C)=C1C3(C)C)[C@]1(OC(C)=O)CO[C@@H]1C[C@@H]2O [PACLITAXEL] |
| 100 | 1100 | 0.1 | 66 | 28 | Cc1ccccc1-c1ccc([C@@H]2NC(=O)c3cc([N+](=O)[O-])ccc3N2)cc1 |
